Consider one compound from ChEMBL document CHEMBL4251598, “Development of novel bis-pyrazole derivatives as antitumor agents with potent apoptosis induction effects and DNA damage” (Eur J Med Chem, 2018).

For data set [1], the system named is SMMC-7721. Nature of the data set: Induction of apoptosis in human SMMC7721 cells assessed as apoptotic cells after 72 hrs by FITC-Annexin-V/7AAD/propidium iodide staining based flow cytometry. The class given is functional, cell-based. The essentials: (§1)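 SMMC-7721 cells cultured overnight, then treated in triplicate with 0.2, 0.8 or 3.2 μM, vehicle, or ADM (3.2 μM) for 72 h. Stained with annexin V and PI (methods section: APC-annexin V/7-AAD) for 15 min at room temperature. Mean ± SD of three independent experiments.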
On the technique in general: In flow cytometry, cells or beads pass a laser one at a time.

For data set [2], the system named is SMMC-7721. Nature of the data set: Induction of apoptosis in human SMMC7721 cells assessed as increase in Bax expression after 72 hrs by Western blot analysis. The class given is functional, cell-based. The essentials:
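Sub-confluent SMMC-7721 cells treated with vehicle, compound or ADM at indicated concentrations for 72 h. Lysed on ice in NP-40/deoxycholate/SDS buffer with PMSF and leupeptin. Up to 50 µg protein run on SDS-PAGE, transferred to PVDF and probed with specific antibodies; ECL detection. Bands quantified by densitometry relative to β-actin, mean ± SD of three experiments.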
Background: In western blotting, separated proteins are transferred to a membrane and probed.

Data set [3] deals with SMMC-7721. Nature of the data set: Induction of apoptosis in human SMMC7721 cells assessed as apoptotic cells at 3.2 uM after 72 hrs by FITC-Annexin-V/7AAD/propidium iodide staining based flow cytometry relative to control. The class given is functional. The essentials: as §1
A further data set relates to SGC-7901. Description: Potency index, ratio of 5-FU IC50 to compound IC50 for human SGC7901 cells. The class given is functional.
The nature of data set [4]: Acute toxicity in ICR mouse assessed as survival at 200 mg/kg, ip measured on day 14. In kind it is organism-based. Particulars: in vivo. Put shortly:
(§2)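 Female ICR mice, 10 per group, single intraperitoneal injection at 488.3, 390.6, 312.5, 250 or 200 mg/kg, or vehicle control. Survival, eating, drinking, body weight and activity were monitored for up to 14 days after dosing. MTD was defined as the highest dose giving no drug-related moribund state or death, with temporary body-weight loss within 20%. LD50 was calculated from mortality.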

For data set [5], the system named is Mus musculus. Description: Acute toxicity in ICR mouse assessed as mouse mortality level at 200 to 250 mg/kg, ip measured on day 4 post dose. In kind it is organism-based. Particulars: in vivo. Put shortly: as §2
For data set [6], the system named is Mus musculus. Description: Acute toxicity in ICR mouse assessed as effect on animal activity at 200 mg/kg, ip measured up to 14 days post dose. The class given is organism-based. To be noted: in vivo, 336 h. Put shortly: as §2
Data set [7] concerns SMMC-7721. Nature of the data set: Antiproliferative activity against human SMMC7721 cells after 72 hrs by MTT assay. The class given is functional, cell-based. To be noted: SMMC-7721, 72 h. The essentials:
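Cells in DMEM with 10% FBS, 10^4 cells/mL, adhered overnight at 37 °C, 5% CO2. Treated in triplicate with a range of concentrations for 72 h. MTT (5 mg/mL solution) added for the last 4 h, formazan dissolved in DMSO, absorbance read at 570 nm. IC50 calculated from percent inhibition. Mean ± SD of three independent experiments.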
In general terms: Formazan colour is commonly taken as a measure of viable cells.

Data set [8] in a line: Acute toxicity in ICR mouse at 200 to 488.3 mg/kg, ip. In kind it is organism-based. Particulars: in vivo. Put shortly:
as §2

The subject of data set [9] is Mus musculus. Description: Acute toxicity in ICR mouse assessed as effect on drinking behaviour at 200 mg/kg, ip measured up to 14 days post dose. In kind it is organism-based. To be noted: in vivo, 336 h. Put shortly: as §2
The subject of data set [10] is SMMC-7721. Description: Induction of DNA double stranded breaks in human SMMC7721 cells assessed as increase in H2AX phosphorylation at S139 after 72 hrs by Western blot analysis. In kind it is functional, cell-based. The essentials:
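SMMC-7721 cells treated with vehicle, compound at 0.2, 0.8 or 3.2 μM, or ADM for 72 h. Lysates immunoblotted for H2AX pS139, p-p53 (Ser15), total p53 and β-actin, with ECL detection. Signals quantified by densitometry relative to β-actin, mean ± SD of three experiments.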

Data set [11] relates to Mus musculus. Nature of the data set: Acute toxicity in ICR mouse assessed as mouse mortality level at 200, ip measured on day 1 to 3 days post dose. Particulars: in vivo. In kind it is organism-based. The essentials: as §2
Data set [12] has as its system SMMC-7721. Description: Antitumor activity against human SMMC7721 cells xenografted in BALB/c mouse assessed as tumor growth inhibition at 15 mg/kg, ip measured after 19 days relative to control. The class given is functional. To be noted: SMMC-7721, ip, 456 h, read-out: TGI. The essentials: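 Female BALB/c nude mice, 5-6 weeks old, inoculated subcutaneously with 10^6 SMMC-7721 cells. At 50-100 mm³ tumours, mice were randomized to ip compound (15 or 30 mg/kg), ADM (15 mg/kg) or vehicle, n = 6 per group. Caliper volume ½(L×W²) measured every 3 days to day 19, with body weight monitored. Tumours excised and weighed at the end.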

The test system of data set [13] is SMMC-7721. Description: Antiproliferative activity against human SMMC7721 cells assessed as inhibition of cell proliferation at 25 uM after 72 hrs by MTT assay relative to control. To be noted: SMMC-7721, 72 h. In kind it is functional. Put shortly: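 Cells in DMEM with 10% FBS, plated at 10^4 cells/mL, adhered overnight. Treated at 25 μM for 72 h. MTT added for the last 4 h, formazan dissolved in DMSO, A570 read. Inhibition expressed as percent of untreated. Mean + SD from three separate measurements.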

Take `COc1ccc(Oc2c(/C=N\OCc3c(Cl)c(-c4ccc(Cl)cc4)nn3C)c(C)nn2C)cc1`: the Activity entry is “Dose-dependent effect” with SMMC-7721 [1]; “Dose-dependent effect” in the data set with SMMC-7721 [2]; 63.2% in the data set on SMMC-7721 [3]; “Non-Toxic” in the data set with Mus musculus [5]; “Non-Toxic” in the data set on Mus musculus [6]; “Non-Toxic” in the data set on Mus musculus [9]. Besides, the Activity entry in the data set with SMMC-7721 [10] is “Dose-dependent effect”; in the data set with Mus musculus [11] it was “Non-Toxic”. Besides, the “Ratio IC50” value with SGC-7901 is listed as 17 - 50. For the same compound, the survival at 14 day in data set [4] came out at 100%. Also, 760 nM corresponded to half-maximal inhibition in the data set with SMMC-7721 [7] (IC50). Also, the LD50 (commonly the dose at which mortality reaches 50%) in data set [8] is 350 mg/kg. In the data set on SMMC-7721 [12], the inhibition in vivo at 15 mg/kg worked out at 44%. Further, the inhibition – broadly, the drop in the measured response relative to a control, in per cent – at 25 µM in the data set on SMMC-7721 [13] stood at 80%.
